Compound activity deposited in PubChem BioAssay by several laboratories.
An excerpt weighted towards active compounds, which were near 3.3% of everything screened.
Arr AP2 block: inhibitors of human beta-arrestin and AP2 interaction. FITC-arrestin peptide / GST-AP2 beads, flow cytometry; AP2 beta2 appendage carries R879A mutation. inhibition, % at 10 µM. 340,000 compounds, 0.31% hits;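 active = inhibition above a set limit, near 3 SD of compounds lacking own fluorescence, cut at about 54% in these data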;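 note: plate controls were DMSO wells for no effect and 5 µM unlabelled arrestin peptide for full effect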
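Material – GST-tagged AP2 beta2-adaptin appendage (R879A) on 4 µm glutathione beads · Probe or stimulus – fluorescein-tagged arrestin peptide at 50 nM final · Timing – 12 min plus 1 h, RT · Detection – bead flow cytometry, FITC channel · Read-out basis – inhibition as reduced fluorescein signal on beads, percent · Medium – PBS plus Tween 20 (0.05%) and BSA (0.1%)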
M18AAP inhibitor: blocks P. falciparum M18 aspartyl aminopeptidase; recombinant PfM18AAP, H-Glu-NHMec fluorogenic cleavage; inhibition, % at 7.35 µM; 290,000 compounds, 1.2% hits; AID 1822;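 active = inhibition above the campaign mean inhibition over all tested compounds plus 3 SD, cut at about 28% in these data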;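 note: 0% = plate median of test compound wells and 100% = 2 mM ZnCl2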
NRP1-CendR mod: alters CendR peptide binding to human NRP-1; O14786; inhibition, % at 25 µM; 360,000 compounds, 0.85% hits; FAM-RPARPAR peptide binding to NRP-1, fluorescence polarization;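 active = inhibition or corrected inhibition above about 18%, plus a signal ratio from 0.5 to 1.5, limit read from the data, passing the limit was not always enough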
Lipid droplet: modulators of hepatic lipid droplet formation; 240,000 compounds, 0.4% hits; inhibition, % at 6.5 µM; AID 1656; AML12 mouse hepatocytes, oleate lipid droplets, BODIPY imaging;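 active = lipid droplet intensity inhibited by at least 50%, with more than 500 cells counted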
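Assay system: AML12 hepatocytes (mouse); Probe or stimulus: oleic acid at 100 µM to induce lipid droplet formation; Dosing: compound at 6.5 µM only; Schedule: compound with oleate, overnight; Detection: fluorescence imaging, 20x objective, two fields per well; Measure: % inhibition of lipid droplet signal.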
m5-HT2A agonist: mouse HTR2A agonism via beta-arrestin recruitment; P35363; CHO-K1 mHTR2A beta-arrestin complementation, luminescence; percent of 30 µM serotonin response; activation, % at 7.6 µM; 360,000 compounds, 0.66% hits; AID 624169;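 active = activation above a run cutoff, the mean activation of all tested compounds plus 3 SD, cut at about 14% in these data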;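 note: 0% = plate median of compound wells and 100% = 30 µM serotonin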
sPLA2-III inh: Blocks human group III sPLA2 activity | 370,000 compounds, 0.56% hits | inhibition, % at 12.2 µM | QFRET BODIPY PC-A2 liposome hydrolysis, fluorescence | AID 743126;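 active = inhibition above mean plus 3 SD of compounds lying within the high and low control bounds, cut at about 19% in these data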;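 note: 0% = median of test compound wells and 100% = no enzyme DMSO wells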
Target sequence (Q9NZ20 whole entry, looked up): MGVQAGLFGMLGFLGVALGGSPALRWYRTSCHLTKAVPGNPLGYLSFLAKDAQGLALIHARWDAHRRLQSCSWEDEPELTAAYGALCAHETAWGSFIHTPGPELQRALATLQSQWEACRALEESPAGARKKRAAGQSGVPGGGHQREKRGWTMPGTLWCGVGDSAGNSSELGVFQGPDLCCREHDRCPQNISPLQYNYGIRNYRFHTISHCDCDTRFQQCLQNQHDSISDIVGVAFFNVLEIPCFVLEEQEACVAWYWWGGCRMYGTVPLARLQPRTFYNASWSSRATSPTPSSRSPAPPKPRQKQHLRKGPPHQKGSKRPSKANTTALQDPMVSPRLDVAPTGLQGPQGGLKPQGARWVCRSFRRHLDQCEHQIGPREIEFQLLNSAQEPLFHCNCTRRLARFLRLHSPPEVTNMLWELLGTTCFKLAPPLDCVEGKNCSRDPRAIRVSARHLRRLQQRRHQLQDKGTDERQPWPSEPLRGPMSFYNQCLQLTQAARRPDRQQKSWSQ
MOR ag counter: counter-screen for mouse HTR2A agonists: human mu opioid receptor agonists. shares compounds with m5-HT2A agonist. activation, % at 9.3 µM. 2,300 compounds, 5.3% hits. U2OS OPRM1 beta-arrestin PathHunter, luminescence; DMSO 0%, DAMGO 9.3 µM 100%;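 active = mean activation above the mean of DMSO-only wells plus 3 SD, cut at about 0.5% in these data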
m5-HT2A ag conf: confirmation of mouse HTR2A serotonin receptor agonists | shares compounds with m5-HT2A agonist | CHO-K1 PathHunter beta-arrestin recruitment, luminescence; DMSO 0%, 30 µM serotonin 100% | activation, % at 7.6 µM | 2,300 compounds, 19% hits;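 active = mean activation across triplicates above the hit threshold derived in the original primary screen, cut at about 15% in these data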
Starred values were filed as active, the others as inactive; . = not tested or not shown.

SMILES | Arr AP2 block | M18AAP inhibitor | NRP1-CendR mod | Lipid droplet | m5-HT2A agonist | sPLA2-III inh | MOR ag counter | m5-HT2A ag conf
CCC(C(=O)O)n1cnc2scc(-c3ccc(C)c(C)c3)c2c1=O (configuration not stated) | 16.9 | 1.6 | -3.5 | 6.1 | 24.1* | -0.5 | -0.4 | -2.1
CCOC(=O)[C@]12CCCC=C1N(Cc1ccc(OC)cc1)C(=O)[C@@H]2CC(=O)NCCCN1CCCC1=O | . | . | . | . | . | -1.1 | . | .
CN(C(=O)[C@H]1O[C@@H](n2cnc(C(N)=O)n2)[C@H](O)[C@@H]1O)c1ccccc1 | . | . | . | . | . | 7.3 | . | .
CCc1cc(=O)oc2c(C)c(O)c(CN3CCCCC3)cc12 | -4.8 | 5.2 | -9.6 | . | 22.2* | -1.9 | -0.5 | -2.3
Fc1ccc2nc3[nH]c4ccccc4c3nc2c1 | 22.2 | -8.3 | -4.9 | . | 22.4* | 1.0 | -0.3 | -1.0
C[C@H](NC(=O)c1[nH]cnc1C(=O)Nc1ccc(CNC(=O)OC(C)(C)C)cc1)C(=O)OC(C)(C)C | -0.9 | . | 8.6 | -33.5 | 19.3* | -24.0 | 0.3 | 1.7
Cc1ccc(C(=O)NCC(=O)N(C)Cc2ccccc2C)s1 | . | . | 9.3 | . | 19.4* | 8.3 | -0.7 | -2.8
Nc1nc2c(ncn2[C@@H]2O[C@H](C(=O)NCC(c3ccccc3)c3ccccc3)[C@@H](O)[C@H]2O)c(=O)[nH]1 | . | . | . | . | . | 13.8 | . | .
C[C@H](CO)N1C[C@H](C)[C@@H](CN(C)Cc2cccc3c2OCCCO3)OCc2cnnn2CCCC1=O | . | . | 8.0 | . | 19.0* | -1.6 | -0.4 | -2.0
CCS(=O)(=O)C1=NN2C(=N)/C(=C\c3ccc(SCc4ccco4)o3)C(=O)N=C2S1 | -7.6 | 21.4 | -259.7 | -6.7 | 17.6* | -18.2 | 2.2* | 13.2
CCCSCCCNC(=O)c1ccc(NC(=O)C2=CSCCO2)cc1 | 3.6 | 3.8 | 2.7 | -19.0 | -1.7 | 5.9 | . | .
COc1ccc(-c2csc(C(C)(O)c3ccc(F)c(F)c3)n2)cc1 (configuration not stated) | . | . | 4.5 | . | 15.0* | -6.8 | 0.1 | -3.9
O=C(Nc1nccs1)c1cn(-c2ccccc2)nc1-c1ccccc1 | 16.5 | -1.1 | 2.8 | 0.1 | 0.1 | -3.3 | . | .
N#Cc1ccc(Sc2ccccn2)c([N+](=O)[O-])c1 | -1.5 | 1.7 | -1.8 | -3.2 | 14.8* | 1.3 | -0.4 | -4.3
COC(CNC(=O)c1ccc2c(c1)nc(C)n2-c1ccc(F)c(F)c1)OC | 5.6 | -2.5 | 15.4 | -0.1 | 15.0* | 8.6 | -0.8 | -2.6
Cc1ccc(S(=O)(=O)N(C)c2c(C)ccc(S(=O)(=O)N3CCN(C)CC3)c2C)cc1 | 20.3 | 2.3 | -5.1 | 0.2 | -1.2 | 2.8 | . | .
O=C(O)c1ccc(/C=N/Nc2ccc(C(F)(F)F)cn2)cc1 | 1.3 | 0.2 | 0.6 | -16.7 | 17.8* | 0.7 | -0.6 | -2.4
COc1ccccc1-n1c(=O)c2c3c(sc2n2c(SC(C)C)nnc12)CCC3 | -3.5 | -8.5 | 6.8 | 9.9 | 15.7* | 4.5 | -0.6 | 4.5
CCOC(=O)[C@H]1[C@H]2COc3ccccc3[C@@H]2N2C(=O)c3cc(F)c(F)cc3NC(=O)[C@@]12C | 3.6 | . | 17.2 | . | 14.7* | -0.3 | -0.1 | 1.9
COc1ccc2c3n(nc2c1)CCN=C3c1ccc(Cl)cc1 | -5.1 | . | 6.1 | . | 16.5* | 5.6 | -0.5 | -4.7
CCCc1cc(C(=O)Nc2ccc(CC)cc2)no1 | 0.2 | -6.1 | 7.8 | 41.5 | -0.6 | -2.4 | . | .
CCOC(=O)c1cccc(NC(=O)CN(C)S(=O)(=O)c2ccc(Br)s2)c1 | . | . | . | . | . | -15.1 | . | .
COc1ccc(N2CCCN(CC(=O)Nc3ccccc3C)CC2)cc1 | . | . | . | . | . | 8.6 | . | .
CN1CCC(N(C)C(=O)COc2ccccc2-c2ccccc2)CC1 | -0.3 | 1.4 | -14.4 | . | 17.5* | 1.4 | -0.6 | 3.8
